Data published in ChEMBL document CHEMBL1134481, “Development of a pharmacophore model for histamine H3 receptor antagonists, using the newly developed molecular modeling program SLATE” (J Med Chem, 2001).

Experiments:
Assay type in all cases: tissue-based
[1] = target: T1, Histamine H3 receptor (Rattus norvegicus, UniProt Q9QYN8); experiment: (§1) Ability to displace [3H]Nalpha-methylhistamine from histamine H3 receptors in homogenates of rat cerebral cortex
Outline: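 Rat cortex membranes were made by homogenizing in Tris/HCl (50 mM, 5 mM MgCl₂, 145 mM NaCl, pH 7.4) and spinning at 800g, then twice at 40000g. Binding used 30 µg protein and 1 nM [³H]-Nα-methylhistamine with 0.1–10 000 nM compound, in 50 mM Na⁺ phosphate pH 7.4, for 40 min at 25 °C. Samples were filtered on PEI-treated GF/C and counted by scintillation. Ki = IC50/(1+[ligand]/Kd).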

[2] = target: Histamine H3 receptor (Cavia porcellus, UniProt Q9JI35); experiment: Displacement of [3H]Nalpha-methylhistamine from histamine H3 receptors in homogenates of rat cerebral cortex; details: read-out: pA2 (converted)
Histamine H3 receptor (Cavia porcellus, UniProt Q9JI35), sequence (Q9JI35 whole entry): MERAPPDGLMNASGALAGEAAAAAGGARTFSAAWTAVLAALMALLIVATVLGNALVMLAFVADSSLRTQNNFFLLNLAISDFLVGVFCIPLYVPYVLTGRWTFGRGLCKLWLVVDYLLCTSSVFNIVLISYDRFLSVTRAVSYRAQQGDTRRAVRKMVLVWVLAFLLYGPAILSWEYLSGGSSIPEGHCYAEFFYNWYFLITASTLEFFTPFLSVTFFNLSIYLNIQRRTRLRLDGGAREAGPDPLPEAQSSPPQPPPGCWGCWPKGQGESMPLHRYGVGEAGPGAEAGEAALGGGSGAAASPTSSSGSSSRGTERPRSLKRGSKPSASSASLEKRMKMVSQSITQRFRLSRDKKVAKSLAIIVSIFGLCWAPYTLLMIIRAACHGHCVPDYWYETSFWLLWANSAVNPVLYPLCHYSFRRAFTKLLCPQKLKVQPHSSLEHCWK

[3] = target: T1, Histamine H3 receptor; experiment: as §1; remark: listed apart in the source
Outline: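 Binding used 30 µg protein and 1 nM [³H]-Nα-methylhistamine with 0.1–10 000 nM compound, in 50 mM Na⁺ phosphate pH 7.4, for 40 min at 25 °C. Samples were filtered on PEI-treated GF/C and counted by scintillation. Ki = IC50/(1+[ligand]/Kd).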

T1 sequence (Q9QYN8 whole entry): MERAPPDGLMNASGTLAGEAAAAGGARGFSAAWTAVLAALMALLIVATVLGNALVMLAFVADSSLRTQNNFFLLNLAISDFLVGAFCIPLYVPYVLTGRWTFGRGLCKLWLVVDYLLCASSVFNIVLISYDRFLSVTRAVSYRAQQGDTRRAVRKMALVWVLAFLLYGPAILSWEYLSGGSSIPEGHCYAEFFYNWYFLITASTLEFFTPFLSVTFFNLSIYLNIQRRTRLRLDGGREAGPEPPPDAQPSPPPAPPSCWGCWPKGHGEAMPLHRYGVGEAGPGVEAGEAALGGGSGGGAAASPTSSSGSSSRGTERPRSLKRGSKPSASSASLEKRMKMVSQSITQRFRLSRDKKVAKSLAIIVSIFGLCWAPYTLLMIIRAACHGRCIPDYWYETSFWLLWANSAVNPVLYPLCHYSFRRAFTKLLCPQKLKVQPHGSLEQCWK

SMILES | Kb [2] | Ki [3] | also measured
NC(/C=C/C1CC1c1c[nH]cn1)CC1CCCCC1 (stereo unspecified) | – | – | Ki [1]: 0.4 nM
c1nc(CCC2CCNCC2)c[nH]1 | 3.98 nM | – | –
Clc1ccc(CNCCCCCc2c[nH]cn2)cc1 | 1.26 nM | – | –
Clc1ccc(CN=C(NC2CCCCC2)SCCCc2cnc[nH]2)cc1 | – | 0.501 nM | –
c1nc(CCCS/C(=N/C2CCCCC2)NC2CCCCC2)c[nH]1 | – | 12.6 nM | –
C/N=C(/NCc1ccc(Cl)cc1)SCCCc1c[nH]cn1 | – | 3.16 nM | –
Clc1ccc(Cc2noc(CCCc3cnc[nH]3)n2)cc1 | 7.94 nM | – | –
O=C(NCCCc1c[nH]cn1)NC1CCCCC1 | 50.1 nM | – | –
CC(C)(C)CC#CC1CC1c1cnc[nH]1 (stereo unspecified) | – | – | Ki [1]: 0.18 nM
O=C(Cc1ccc(Cl)cc1)OCCCc1c[nH]cn1 | – | – | Ki [1]: 14 nM
CC/N=C(\NCc1ccc(Cl)cc1)SCCCc1c[nH]cn1 | – | 7.94 nM | –
CCCS/C(=N/C)NCc1ccc(Cl)cc1 | – | > 100000 nM | –
N=C(Cc1ccc(Cc2cnc[nH]2)cc1)NCc1ccc(Cl)cc1 | – | – | Ki [1]: 7 nM
NC(=NCc1ccc(Cl)cc1)SCCCc1cnc[nH]1 [CLOBENPROPIT] | 0.158 nM | – | –
Ic1ccc(COCCCc2c[nH]cn2)cc1 [IODOPROXYFAN] | 5.01 nM | – | –
S=C(NC1CCCCC1)N1CCC(c2cnc[nH]2)CC1 [THIOPERAMIDE] | 1.26 nM | – | –
